From ChEMBL document CHEMBL4513216, “Probing the Open Global Health Chemical Diversity Library for Multistage-Active Starting Points for Next-Generation Antimalarials” (ACS Infect Dis, 2020)

assay: Toxicity liver stage against HepG2, at 10uM; assay type: cell-based; set-up: test concentration 10 uM, cell line HepG2-A16-CD81EGFP; conditions: human, HepG2-A16-CD81EGFP cells; read-out: INHIBITION
Outline: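 Uninfected HepG2-A16-CD81EGFP cells, 3 × 10^3 per well, 1536-well, plated on prespotted compound at 10 μM final, parasite-free screening media added to match infected plates; puromycin 10 μM positive, DMSO 0.5% negative; run in parallel with 48 h PbLuc assay at 37 °C, 5% CO2; viability by CellTiter-Glo luminescence, normalized to controls.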

Point of comparison: `Cn1ncc(N2CCN(Cc3ccc(S(C)(=O)=O)cc3)CC2)cc1=O`, cytotoxicity at 10 µM -1.44%. Against it:
- Cc1sc(NS(=O)(=O)c2ccccc2)nc1C(=O)NC1CC1 — higher, 5.73%
- CC(=O)NCC(=O)NCC1Cn2nnc(-c3cccc(F)c3)c2CO1 (stereo unspecified) — lower, -6.77%
- CC(=O)N1CC2(CCN(C(=O)c3ccoc3)C2)C1 — higher, 6.47%
- CCOc1cc(=O)n2c(c1C(=O)OCc1ccc(OC)cc1)CCCC2 — higher, 5.95%
- Cc1ccc(C2CCCCCN2Cc2cn(C)nc2C)s1 (stereo unspecified) — lower, -6.47%
- Cc1ncc(C(=O)N2CC(C(=O)N3CCCCCC3)C2)c(C)n1 — higher, 6.39%
- COc1ccc2c(c1)c(-c1nc(C)ncc1CN)cn2C — higher, 21.7%
- Cc1nc(C2CCN(S(C)(=O)=O)CC2)nc2c1CCC(=O)N2CC(C)C — higher, 3.44%
- Cc1ccccc1CN1CCOC(c2nccc(CN(C)C)n2)C1 (stereo unspecified) — lower, -9.19%
- O=C(c1ccncc1)N1CC[C@@H](O)[C@@H](O)[C@H](N2CCC(F)(F)CC2)C1 — lower, -10%
- CNc1cc(CNC(=O)c2cccnc2)nc(-c2ccncc2)n1 — lower, -9.88%
- Cc1csc(C(=O)N2CCCC(c3[nH]ncc3S(C)(=O)=O)C2)c1 (stereo unspecified) — lower, -3.17%
- Cn1ccnc1Sc1ncc(C(=O)N2CCCCC2)cc1Cl — lower, -61%
- CCOc1ccc(N(C)Cc2nnc(C)o2)cc1 — higher, 9.46%
- O=C(CCNc1ccccc1)NC1CCN(C(=O)C2CCCCC2)CC1 — higher, 6.72%
- CCn1cnnc1CCNS(=O)(=O)N1CCCC1c1ccco1 (stereo unspecified) — lower, -136%
- CCOC1CCN(C(=O)NCc2ccc(C(=O)N(C)C(C)C)cc2)CC1 — lower, -6.55%
- CCN1CCC(NC(=O)N(C)Cc2csc3ccccc23)CC1 — lower, -45%
- CC(C)Oc1ccccc1CNC(=O)N(C)CC(F)F — lower, -41.5%
- CCS(=O)(=O)N1CCc2c(cccc2NCc2ncc[nH]2)C1 — lower, -42.9%
- O=C(c1c(F)cccc1Br)N1CCCOCC1 — higher, 6.69%
- CC(C)CC(NCc1cccs1)c1ccccn1 (stereo unspecified) — higher, 3.46%
- CC(=O)N1CCN(CC(=O)NCCCN(C)c2ccccc2)CC1 — higher, 8.21%
- COc1cc2nc(NCc3ccc(C)nc3)nc(N)c2cc1OC — higher, 2.94%
- CCS(=O)(=O)NCCNCc1ccc(Cl)c2cccnc12 — higher, -0.969%
- CN(C)C1(CNc2ncc(Br)cn2)CCOCC1 — lower, -8.66%
- CCOC1CCCN(C(=O)c2[nH]nc(C)c2Br)C1 (stereo unspecified) — higher, 0.966%
- CCCc1[nH]n(C)c(=N)c1-c1ccc2c(c1)OCO2 — lower, -51.5%
- CCN(C(=O)CN1CCC(c2n[nH]c(C3CC3)n2)CC1)C1CC1 — lower, -2.07%
- O=S(=O)(Nc1c(F)cccc1N1CCCC1)c1cncc(F)c1 — higher, 3.22%
- COC(C)c1cccc(NC(=O)N(CCC#N)Cc2ccccn2)c1 (stereo unspecified) — higher, 13.1%
- CC1(C)CN=C(N2CCN(CC3CCCCO3)CC2)S1 (stereo unspecified) — lower, -1.61%
- CC(NC(=O)N1CCC(CC(N)=O)CC1)c1csc2ccccc12 (stereo unspecified) — higher, 1.73%
- Cc1ccc(OCCCNC(=O)Cc2nc3ncccn3n2)cc1 — higher, -1.08%
- CC(C)NC(=O)CC(C)NCc1cc(Cl)ccc1F (stereo unspecified) — lower, -40%
- CCOc1cc(F)ccc1NS(=O)(=O)c1cc(C)c(C(=O)O)s1 — lower, -10%
- CCOCc1nn(C)c2c1CN(CCO)CC2 — lower, -103%
- Cc1cnc(N2CCCC3(COCCN(c4nccs4)C3)C2)nc1 (stereo unspecified) — lower, -112%
- CC(C)=CCN1CC2(CCN(C(=O)CCn3ccnc3C)CC2)CC1=O — lower, -6.3%
- CNc1ncc(C(=O)N2CCC3(CC2)Nc2ccccc2NC3=O)cn1 — higher, 1.02%
- COc1cc2c(cc1C1CC(=O)NCc3nc(N(C)C)sc31)CCC2 (stereo unspecified) — higher, 1.16%
- COc1ccccc1-n1nc(-c2ccco2)n(CC(=O)NC2CC2)c1=O — higher, 0.355%
- COc1cccc(C(C(=O)O)N2CCCN(c3ccnc(C)c3)CC2)c1 (stereo unspecified) — higher, 4.98%
- O=C(O)c1cc(-c2ccoc2)cc(S(=O)(=O)NCc2ccccn2)c1 — lower, -47.6%
- CC(C)Cc1ncc2c(n1)CN(c1cc(N3CCCC3)nc(N)n1)C2 — higher, 0.489%
- COCCN(C/C=C/c1ccccc1)Cc1ccccn1 — higher, 6.82%
- Cc1ccc(C(C)NCc2cn(CCC(N)=O)c3ccccc23)cc1C (stereo unspecified) — lower, -1.69%
- CSc1nccc(N2CCCC(c3nccn3C(C)C)C2)n1 (stereo unspecified) — higher, 7.72%
- O=C(NCc1c(F)cccc1Cl)c1cc(CN2CCCC(O)C2)on1 (stereo unspecified) — lower, -44.9%
- CC(C)N1C[C@H](NC(=O)c2coc(COc3cccc(F)c3)n2)[C@@H](O)C1 — lower, -145%
- Cc1cc(C)c2c(c1)NC(=O)C2CC(=O)O (stereo unspecified) — higher, 9.13%
- c1ncc(-c2cn(CCSc3cnn[nH]3)nn2)cn1 — lower, -41.7%
- CCOc1ccnc(NCc2nc(C)cc(=O)[nH]2)n1 — lower, -8.42%
- Cc1ncsc1CCC(=O)NC1CCN(Cc2cccs2)CC1 — lower, -3.09%
- CCCc1nc(N2CCCN3CCC[C@H]3C2)c2cnn(C)c2n1 — lower, -129%
- N[C@H]1CN(CCOc2ccc(F)cc2)C[C@@H]1C1CC1 — lower, -1.93%
- COCCN(CC1CCCO1)C(=O)CCNC(=O)c1ccccc1F (stereo unspecified) — lower, -41.7%
- Cn1ncc2c(N3CCN(CCC(N)=O)CC3)nc(C3CCCC3)nc21 — lower, -2.45%
- CCC(=O)c1ccc(OCC(=O)NC(C)Cc2cc(C)n[nH]2)cc1 (stereo unspecified) — lower, -39.7%
- Cc1ccc(C(=O)O)cc1CNC(=O)CN1CC[C@](C)(O)C(C)(C)C1 — lower, -4.18%
- Cc1ccc(CCNc2ncc(C)c(-c3ccnn3C)n2)s1 — higher, 9.68%
- COCc1nc(CN2C(=O)OC[C@@H]2C(C)C)no1 — lower, -12.4%
- COC(=O)N1CCN(C(=O)c2ccc(C)c(N3CCNC3=O)c2)CC1 — higher, 3.76%
- CC(c1cccnc1)N(C)Cc1cc2cc3c(cc2[nH]c1=O)OCO3 (stereo unspecified) — higher, 9.27%
- CC(C)CC(O)C1CCN(C(=O)c2ccc(C(C)C)[nH]c2=O)CC1 (stereo unspecified) — higher, 3.25%
- Cc1ccsc1CN1CC2(CCN(C(=O)C3CC3)CC2)CC1C(=O)O (stereo unspecified) — higher, 3.24%
- COc1ccc(OC)c(C2CCN(C3CCN(C(C)=O)CC3)C2)c1 (stereo unspecified) — lower, -3.2%
- Cc1ccc(N2CCC(CCN3CCCC3=O)CC2)nn1 — higher, 6.35%
- CNC(=O)c1noc(CN2CC[C@](C)(O)[C@H](C)C2)n1 — lower, -37.5%
- Cc1[nH]nc(CCC(=O)N2CCc3ncnc(NCCO)c3CC2)c1C — higher, -0.781%
- COc1ccc2cc(C(=O)N3CC[C@H](CO)[C@H](O)C3)n(C)c2c1 — lower, -7.03%
- O=C1CCC(CCC(=O)N2CCCC2c2nccs2)=NN1 (stereo unspecified) — higher, 4.06%
- COc1cccc(C)c1C(=O)N1CCc2ncnc(NCCO)c2CC1 — higher, 5.69%
- C[C@@H]1CN(C(=O)CCN2CCCC2)CC[C@@]1(O)C1CCC1 — lower, -7.97%
- NCCCn1nc(C(F)(F)F)c2c1CCC2 — lower, -8.3%
- COc1ccc(CNC(C)Cn2cccn2)cc1OC (stereo unspecified) — higher, -0.966%
- CCc1csc(C2CCCN(C(=O)c3cc(C4CC4)[nH]n3)C2)n1 (stereo unspecified) — higher, -1.22%
- CCc1nnc(CN(C)C2CCCN(Cc3noc(C4CC4)n3)C2)o1 (stereo unspecified) — higher, 2.27%
- O=C(c1csc(-c2cnccn2)n1)N1CCCC1Cn1cccn1 (stereo unspecified) — lower, -7.35%
- CCOc1ccc(C(=O)N(Cc2cnn(C)c2)C(C)C)cc1OCC — lower, -8.4%
- CC(C)N1CCN(C(=O)Nc2cnc3c(cnn3C(C)C)c2)CC1 — higher, 6.23%
- CC(C(=O)N1CCOCC1)N1CCN(Cc2nccn2C)CC1 (stereo unspecified) — lower, -1.71%
- O=C(c1cc(C2CC2)on1)N1CCCC(n2cccn2)C1 (stereo unspecified) — lower, -4.04%
- O=C(c1cccc2ncccc12)N1CCCC(n2ccnc2)C1 (stereo unspecified) — lower, -11.6%
- O=C(Cn1nc(-c2ccc(F)cc2)oc1=O)NCCc1ccccc1 — lower, -13.5%
- COc1ccc(CNCc2c(C(C)C)nn(C)c2OC)cn1 — lower, -10.9%
- CCOc1cccc2c1OCC(C(=O)NS(=O)(=O)c1cccs1)=C2 — lower, -2.97%
- COCCN(CCOC)Cc1nc2c(cnn2C)c(=O)[nH]1 — lower, -9.73%
- Cc1noc2ncc(C(=O)N3CCCC(n4cccn4)C3)cc12 (stereo unspecified) — higher, -1.39%
- CCC1CN(C(=O)Nc2cnc3c(cnn3C(C)C)c2)CCO1 (stereo unspecified) — lower, -9.46%
- CC(NC(=O)Cc1cccs1)c1nnc2n1CCCCC2 (stereo unspecified) — lower, -15.5%
- CC(C)c1ncc2c(n1)CN(Cc1nc(-c3ccoc3)no1)CC2 — lower, -3%
- Cc1cnn(CC2CN(CC(=O)Nc3nnc(C)s3)CCO2)c1 (stereo unspecified) — higher, -0.472%
- COc1c(CNC(c2ccc(F)cc2)c2nccn2C)c(C)nn1C (stereo unspecified) — lower, -12.7%
- CNS(=O)(=O)Cc1ccc(CNC(=O)Nc2cn[nH]c2)cc1 — higher, -0.935%
- CC(Cn1cccn1)NC(=O)N(C)Cc1ccc(Cl)s1 (stereo unspecified) — lower, -11.9%
- C1CC(NCc2nc(C3CC3)no2)CN(Cc2noc(C3CC3)n2)C1 (stereo unspecified) — lower, -8.65%
- Cc1cc(C)n(CC2CCCN2CC(=O)N(C)Cc2cnn(C)c2)n1 (stereo unspecified) — lower, -5.85%
- c1cnnc(N2CCCC(NCc3cn4ccccc4n3)C2)c1 (stereo unspecified) — lower, -5.87%
- O=C(c1ccn(-c2cccc(F)c2)n1)N1CCCC(n2cccn2)C1 (stereo unspecified) — lower, -5.25%
- Cc1nn(C)c(N2CCOCC2)c1CNCc1ccc(Cl)s1 — higher, 4.09%
- CC1CN(C(=O)CN(Cc2ccccc2Br)C2CC2)CCO1 (stereo unspecified) — higher, 2.38%
- CCn1nc(C)c(-c2cncn2CCN(C)C2CCCC2)c1C — higher, 4.83%
- CCN1CCc2cc(-c3cncn3CCNC3CCS(=O)(=O)C3)ccc21 (stereo unspecified) — lower, -1.59%
- c1cc2c(cc1C1(CNC3=NCCN3)CCCC1)OCCO2 — higher, 11%
- O=C(NCc1cccs1)[C@@H]1CC[C@@H]2[C@@H](CCN2C2CCOCC2)O1 — higher, 0.37%
- c1cc(CN2CC[C@@H]3CN(c4cnccn4)C[C@@H]3C2)ccn1 — lower, -119%
- Cn1cc(N2CC3(CCN(Cc4ccoc4)CC3)OCC2=O)cn1 — lower, -1.66%
- O=C(NCc1cccnc1)c1nc2c(s1)CCCN2C(=O)C1CC1 — lower, -93%
- Cc1nc(CN2CCc3ncnc(-c4ccncc4)c3CC2)cs1 — lower, -70%
